RAD54 inh – blocks human RAD54 Holliday junction branch migration. FAM/BHQ fluorescence. Q92698. 0.14% of 360,000 active. inhibition, % at 10.4 µM;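 active = mean normalized replicate activity at least 40 and at least half of replicates scoring 40 or more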;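 note: 0% = median of neutral control wells and 100% = median of positive control wells; inhibitors cause a drop in the FAM fluorescence signal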
FN deposit inh – fibronectin deposition inhibition; AH1F fibroblasts, Alexa488-fibronectin deposition fluorescence, overnight; inhibition, % at 12.6 µM; 0.086% of 350,000 active; AID 743247;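 active = mean inhibition across replicates of 30% or more, regardless of how many single replicates reach that level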;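 note: positive control wells lacked labelled fibronectin entirely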
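Assay system: AH1F fibroblast monolayer, labelled fibronectin deposition. Amount: 10000 cells per well. Also added: labelled fibronectin 24 nM. Compound: single-point pinned compound. Incubation: cell attachment 1 h, compound and FN exposure overnight. Detection: fluorescence after three HBSS washes, excitation 485 nm, emission 525 nm. Read-out: inhibition of fibronectin deposition signal.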
RAD52 inh – inhibitors of human RAD52 DNA annealing. P43351. recombinant RAD52 DNA annealing, FRET fluorescence. inhibition, % at 18.7 µM. 0.46% of 360,000 active;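 active = every replicate showing at least 50% inhibition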
Target sequence (P43351 whole entry, looked up): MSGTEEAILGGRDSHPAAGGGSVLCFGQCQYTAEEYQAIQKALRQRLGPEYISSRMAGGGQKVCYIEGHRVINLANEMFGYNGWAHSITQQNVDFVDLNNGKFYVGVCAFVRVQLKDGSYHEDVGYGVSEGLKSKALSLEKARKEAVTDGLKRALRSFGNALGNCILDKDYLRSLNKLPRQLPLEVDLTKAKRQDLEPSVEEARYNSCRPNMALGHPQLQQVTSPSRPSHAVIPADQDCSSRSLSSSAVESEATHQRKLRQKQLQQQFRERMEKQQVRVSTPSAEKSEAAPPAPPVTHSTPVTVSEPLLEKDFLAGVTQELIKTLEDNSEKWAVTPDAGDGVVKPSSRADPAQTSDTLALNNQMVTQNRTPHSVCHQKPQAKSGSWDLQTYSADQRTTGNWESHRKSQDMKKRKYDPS
PAX8 reporter – inhibitors of PAX8 transcriptional activity in RMG-I cells; RMG-I TPO-luciferase reporter, SteadyGlo, 24 h; AID 652154; inhibition, % at 12.6 µM; 1.2% of 360,000 active;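 active = mean replicate inhibition at least 60% with every replicate also reaching 60%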;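 note: luciferase light reporting Pax8 driven TPO promoter activity; plate controls were median of neutral control wells for no effect and mitoxantrone controls for full effect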
An asterisk follows results filed as active; i = inactive; / = no result shown; ! = a repeat was not active. Most compounds without a hit are left out; they make up all but 1.3% or so of the library.

SMILES	RAD54 inh	FN deposit inh	RAD52 inh	PAX8 reporter
Nc1ccn([C@H]2C[C@H](O)[C@@H](CO)O2)c(=O)n1	-7	4	3	17
N#C/C(C(=O)N1CCCC1)=C1/N=C(N)c2ccccc21	-15	12	7	108*
COc1ccc(-c2c(-c3ccc(S(C)(=O)=O)cc3)sc3ccc(OC)cc23)cc1	-6	5	-29	28
NS(=O)(=O)c1cccc(NC(=O)CCN2C(=O)C3CCCCC3C2=O)c1 (centres undefined)	-2	33*	-13	15
Fc1cccc(CN2C[C@@H]3N[C@H](C2)[C@@H]3c2ccc(-c3cccc(F)c3)cc2)c1	/	2	86*	94*
Cc1cc(Br)ccc1OCCn1ccnc1	0	-2	-6	73*
C[C@@H]1CCCCO[C@@H](CN(C)C(=O)c2ccccc2)[C@@H](C)CN([C@@H](C)CO)C(=O)c2cc(NC(=O)Nc3ccc(C(F)(F)F)cc3)ccc2O1	5	/	-20	86*
CN1CCN(c2oc(COc3ccc(-c4ccccc4)cc3)nc2C#N)CC1	-1	/	/	/
Cc1noc(C)c1C(=O)N1CCN(S(=O)(=O)c2cccc(Cl)c2Cl)CC1	/	10	-12	5
O=C(NC1CCCCC1)C(c1ccc(F)cc1)N(Cc1ccco1)C(=O)CN1C(=O)c2ccccc2S1(=O)=O (centres undefined)	/	-6	3	102*
C[C@H](CO)N1C[C@H](C)[C@H](CN(C)C(=O)Nc2ccc(C(F)(F)F)cc2)OCCCC[C@H](C)Oc2ccc(NS(=O)(=O)c3ccc(F)cc3)cc2C1=O	9	-1	-33	72*
Cc1noc(C)c1S(=O)(=O)Nc1ccc2c(c1)C(=O)N([C@H](C)CO)C[C@@H](C)[C@@H](CN(C)S(=O)(=O)c1ccc(F)cc1)OCCCC[C@@H](C)O2	-9	/	57*	7
Cn1c(=O)[nH]c(=O)c2c1nc([N+](=O)[O-])n2Cc1ccccc1	/	-19	-20	101*
CCCCN1C=CC(=C2C(=O)c3ccccc3C2=O)C=C1	-10	-3	-28	82*
COc1ccc(C(=O)C(CCCCC(CN(C)C)C(=O)c2ccc(OC)cc2)CN(C)C)cc1 (centres undefined)	-1	/	/	/
OC[C@@H]1[C@@H](c2ccc(C#Cc3ccccc3F)cc2)[C@H]2CN(CC3CCOCC3)CCCCN12	-5	5	53*	-3
O=C(N/N=C/c1ccc(Cl)c([N+](=O)[O-])c1)c1cc(-c2ccc3c4c(cccc24)CC3)n[nH]1	-10	0	-6	97*
COc1ccc(S(=O)(=O)Nc2ccc3c(c2)C(=O)N([C@@H](C)CO)C[C@@H](C)[C@@H](CN(C)S(=O)(=O)c2ccc(F)cc2)OCCCC[C@H](C)O3)cc1	-3	/	-17	-11
COc1ccc(C(=O)NC2CCCCC2)cc1S(=O)(=O)N1CCOCC1	-1	11	2	-4
COC(=O)C1=C(C)N(Cc2ccc(C(F)(F)F)cc2)C(=NCC2CC2)NC1c1cccc(Cl)c1 (centres undefined)	/	-5	-16	68*
CCCC#Cc1ccc2c(c1)O[C@H](CN(C)Cc1ccccc1)[C@@H](C)CN([C@H](C)CO)S2(=O)=O	-4	0	2	80*
CO[C@H]1CN(C)C(=O)c2ccc(NC(=O)Nc3cc(Cl)cc(Cl)c3)cc2OC[C@@H](C)NC[C@@H]1C	-1	1	52*	17
Cc1cc(C(=O)CN2C(=O)c3ccccc3S2(=O)=O)c(C)n1C(C)C	-7	0	-20	71*
C=CC(=O)Nc1cccc(N(C)c2ccnc(Nc3ccc(N4CCN(C)CC4)cc3)n2)c1	82*	/	/	/
N#Cc1ccsc1NC(=O)COC(=O)CCS(=O)(=O)c1ccccc1	-4	5	-42	-12
SMILES	RAD54 inh	FN deposit inh	RAD52 inh	PAX8 reporter
CC(C)(C)[C@H](N)C(=O)N[C@H]1CCC2C3CC=C4C[C@@H](O)CC[C@]4(C)C3CC[C@@]21C (some centres undefined)	/	-4	-5	95*
COC(=O)C[C@@H]1C=C[C@@H](N)[C@H](CO)O1	/	-12	/	/
O=c1oc2c(CN3CCOCC3)c(O)ccc2c2c1CCC2	-8	-3	/	-3
C[C@@H]1CCCCO[C@H](CN(C)C(=O)Nc2ccccc2)[C@@H](C)CN([C@H](C)CO)C(=O)c2cc(NC(=O)Nc3ccc(C(F)(F)F)cc3)ccc2O1	/	/	-12	12
Cc1cc(NC(=O)CSCC(=O)Nc2cccc(S(=O)(=O)N3CCCCCC3)c2)no1	-4	-1	-15	6
CN1CCN(c2ccc(-c3ccc4ccccc4n3)cc2)CC1	/	-9	12	94*
Cc1ccc(NC(=O)CN2C(=O)NC3(CCc4ccccc43)C2=O)cc1 (centres undefined)	-9	-1	-19	17
COCCNC(=O)CSc1nc2scc(-c3ccccc3)c2c(=O)[nH]1	/	-3	-28	-10
CC(=O)c1ccc(S(=O)(=O)Nc2cccc(-c3cn4c(n3)SCC4)c2)cc1	-1	-1	-17	4
Cc1c(C)c2ccc(OS(C)(=O)=O)cc2oc1=O	/	4	-6	15
CCOc1ccc(N(CC(=O)Nc2ccccc2OCC)S(=O)(=O)c2c(C)noc2C)cc1	-2	-17	-10	80*
Cc1cc(C)c(S(=O)(=O)N2CCCC(C(=O)NCc3cccnc3)C2)c(C)c1 (centres undefined)	-5	/	1	7
O=[N+]([O-])c1ccc(Nc2nc(N/N=C/c3cccc(F)c3)nc(N3CCCC3)n2)cc1	/	2	-6	-18
CCN1CCN(Cc2ccc(NC(=O)c3ccc(C)c(NC(=O)c4c[nH]c5cc(C(F)(F)F)ccc5c4=O)c3)cc2C(F)(F)F)CC1	-3	-13	-9	80*
CC(C)N(CCCNC(=O)c1ccc(CS(=O)(=O)c2c(Cl)cccc2Cl)o1)Cc1ccccc1	8	-3	-6	62*
COc1ccc(NC(=O)Nc2ccc3c(c2)CC(=O)N([C@@H](C)CO)C[C@@H](C)[C@H](CN(C)Cc2ccc(Cl)c(Cl)c2)O3)cc1	0	/	/	72*
O=C(C1CC1)N1C[C@@H]2N[C@H](C1)C2c1ccc(/C=C/c2ccccc2)cc1 (some centres undefined)	/	-9	51*!	-90
COc1ccccc1Nc1nc(N)nc(CCl)n1	2	-19	-2	105*
Cn1nnnc1Sc1ncnc2scc(-c3ccsc3)c12	-4	15	-20	98*
COc1ccc(-c2ccc(C)cc2)cc1[C@H]1[C@@H]2C=CCC[C@@]2(C)C(=O)N1Cc1ccccc1	-10	-16	-10	4
CCn1c(C)cc(C(=O)CN2C(=O)c3ccccc3S2(=O)=O)c1C	-1	3	-4	35

Compound activity (PubChem BioAssay)
